1 molecule from ChEMBL document CHEMBL4177542, “A New Combination of a Pleuromutilin Derivative and Doxycycline for Treatment of Multidrug-Resistant Acinetobacter baumannii” (J Med Chem, 2017) can be followed below.

In test [1] the test system is Acinetobacter baumannii. As to the kind of experiment: Synergistic antibacterial activity against Acinetobacter baumannii ATCC 19606 infected in C57BL/6 mouse assessed as survival rate at compound to doxycycline ratio of 35:1 at 2 mg/kg, ip administered as single dose measured for 5 days (reference value: <20%). In kind it is functional. The note with it: ATCC 19606 = CIP 70.34 = JCM 6841, ip, 120 h. Put shortly:
(§1)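 C57BL/6 mice (n = 5 per group; 4 untreated controls) infected intraperitoneally with A. baumannii ATCC19606 grown at 37 °C and collected by centrifugation, at a dose giving 75% death. Single intraperitoneal dose (2 to 60 mg/kg) given 1 h after infection. Mice monitored for 5 days, with death as the end point; survival rate recorded.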

Test [2] concerns Acinetobacter baumannii. As to the kind of experiment: Synergistic antibacterial activity against Acinetobacter baumannii ATCC 19606 infected in C57BL/6 mouse assessed as increase in survival rate at compound to doxycycline ratio of 35:1 administered ip as single dose measured for 5 days. It counts as functional. To be noted: ATCC 19606 = CIP 70.34 = JCM 6841, ip, 120 h. Put shortly:
as §1

Test [3] deals with Pseudomonas aeruginosa. As to the kind of experiment: Synergistic bactericidal activity against Pseudomonas aeruginosa ATCC 27853 at 35:1 compound to doxycycline ratio after 48 hrs by resazurin dye based microdilution broth checkerboard method. In kind it is functional. To be noted: ATCC 27853, 48 h, read-out: MBC99.9. The gist of the method: (§2)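 Checkerboard broth microdilution of drug pairs in tryptic soy broth on mid-log cultures (OD 0.5), 48 h at 37 °C. Growth read by resazurin (pink growth, blue no growth). MBC is blue retained over 4 h, CFU plating where needed. ΣFIC = C_A/MIC_A + C_B/MIC_B, taken at the growth/no-growth interface wells; ΣFIC <0.5 counts as synergy.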
On the technique in general: The colour change of resazurin is a common sign of viable cells or microbes.

Test [4] relates to Staphylococcus aureus. As to the kind of experiment: Synergistic bactericidal activity against Staphylococcus aureus ATCC 25923 at 2:1 compound to doxycycline ratio after 48 hrs by resazurin dye based microdilution broth checkerboard method. In kind it is functional. The note with it: ATCC 25923, 48 h, read-out: MBC99.9. The gist of the method:
as §2

The subject of test [5] is Acinetobacter baumannii. As to the kind of experiment: Synergistic antibacterial activity against multidrug-resistant Acinetobacter baumannii ATCC […] at 35:1 compound to doxycycline ratio after 48 hrs by resazurin dye based microdilution broth checkerboard method. In kind it is functional. To be noted: ATCC BAA 18002, 48 h. Put shortly:
(§3)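 Microdilution broth checkerboard of the compound combined with doxycycline, using the resazurin broth method (48 h, 37 °C, blue = no growth). ΣFIC = C_A/MIC_A + C_B/MIC_B, taken at the growth–no growth interface wells; ΣFIC below 0.5 is scored as synergy. MBC for the fixed-ratio combinations read as the 4 h resazurin endpoint.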

In test [6] the test system is Acinetobacter baumannii. As to the kind of experiment: Bactericidal activity against Acinetobacter baumannii ATCC 19606 after 48 hrs by resazurin dye based microdilution method. It counts as functional. The note with it: ATCC 19606 = CIP 70.34 = JCM 6841, 48 h, read-out: MBC99.9. The gist of the method:
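A. baumannii ATCC 19606 grown in tryptic soy broth, 37 °C with shaking, to mid-log (OD 0.5). Cultures treated with serial dilutions of inhibitor (DMSO stock 1 mg/100 μL), 48 h at 37 °C. Resazurin then added, 1 h at 37 °C with shaking. MIC is the lowest concentration staying blue; MBC is blue retained over 4 h, with CFU plating if needed (99.9% kill).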

In test [7] the test system is Klebsiella pneumoniae. As to the kind of experiment: Synergistic bactericidal activity against Klebsiella pneumoniae ATCC 8047 at 2:1 compound to doxycycline ratio after 48 hrs by resazurin dye based microdilution broth checkerboard method. It counts as functional. The note with it: ATCC 8047, 48 h, read-out: MBC99.9. Put shortly: as §2
Test [8] relates to Acinetobacter baumannii. As to the kind of experiment: Antibacterial activity against Acinetobacter baumannii ATCC 19606 infected in C57BL/6 mouse assessed as survival rate at 20 mg/kg, ip administered as single dose measured for 5 days (reference value: <20%). It counts as functional. To be noted: ATCC 19606 = CIP 70.34 = JCM 6841, ip, 120 h. Put shortly: as §1
In test [9] the test system is Acinetobacter baumannii. As to the kind of experiment: Synergistic antibacterial activity against Acinetobacter baumannii ATCC 19606 infected in C57BL/6 mouse assessed as survival rate at compound to doxycycline ratio of 35:1 at 4 mg/kg, ip administered as single dose measured for 5 days (reference value: <20%). It counts as functional. The note with it: ATCC 19606 = CIP 70.34 = JCM 6841, ip, 120 h. Put shortly:
as §1

In test [10] the test system is Acinetobacter baumannii. As to the kind of experiment: Potentiation of doxycycline-induced antimicrobial activity against Acinetobacter baumannii ATCC 19606 at 0.40 ug/ml in presence of 0.05 ug/ml doxycycline by microdilution broth checkerboard method. In kind it is functional, ATCC 19606 = CIP 70.34 = JCM 6841. The gist of the method: (§4)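 A. baumannii ATCC 19606 in a broth microdilution checkerboard with doxycycline, 96 concentration combinations. ΣFIC = C_A/MIC_A + C_B/MIC_B, taken for wells at the growth/no-growth interface; ΣFIC <0.5 counts as synergy.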
For orientation: In broth dilution the organism is exposed to a series of concentrations in liquid medium.

Test [11] concerns Acinetobacter baumannii. As to the kind of experiment: Potentiation of doxycycline-induced antimicrobial activity against Acinetobacter baumannii ATCC 19606 at 0.78 ug/ml in presence of 0.025 ug/ml doxycycline by microdilution broth checkerboard method. In kind it is functional, ATCC 19606 = CIP 70.34 = JCM 6841. The gist of the method:
as §4

For test [12], the system named is Acinetobacter baumannii. As to the kind of experiment: Synergistic antibacterial activity against multidrug-resistant Acinetobacter baumannii ATCC […] at 60:1 compound to doxycycline ratio after 48 hrs by resazurin dye based microdilution broth checkerboard method. It counts as functional. To be noted: ATCC BAA 18002, 48 h. The gist of the method:
as §3

The subject of test [13] is Pseudomonas aeruginosa. As to the kind of experiment: Bactericidal activity against Pseudomonas aeruginosa ATCC 27853 after 48 hrs by resazurin dye based microdilution method. It counts as functional. The note with it: ATCC 27853, 48 h, read-out: MBC99.9. The gist of the method: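 Broth microdilution in tryptic soy broth. Mid-log cultures (OD600 0.5) treated with serial dilutions from a DMSO stock (1 mg per 100 μL) for 48 h at 37 °C. Resazurin (stock 0.02%) then added for 1 h at 37 °C. MIC is the lowest concentration staying blue; MBC is blue retained over 4 h (99.9% kill), with CFU plating when needed.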

Each structure is given as a SMILES string. Values after ≈ are worked out from the molar mass of the structure shown. A value given as a limit tells only on which side of the number the result lay.

The term ED50 denotes the midpoint of the dose-response relation. In general, MIC refers to the lowest concentration that inhibits growth of the organism.

For `C=C[C@]1(C)C[C@@H](OC(=O)CSC(C)(C)CNC(=O)[C@H](N)C(C)C)[C@]2(C)[C@H](C)CC[C@]3(CC[C@@H](O)[C@H]32)[C@@H](C)[C@@H]1O`, the survival at 2 mg/kg in test [1] is 60%. Besides, the 50% effective dose (ED50) in test [2] is < 2 mg/kg. The MBC was 25 mg/L in test [3]; 25 mg/L in test [4]; 3.13 to 6.25 mg/L (≈ 5.52 to 11 µM) in test [6]; 1.56 mg/L in test [7]; > 25 mg/L in test [13]. Moreover, the MIC in test [5] and in [12] was 1.56 mg/L each time. Further, the survival at 20 mg/kg in [8] is 100%. Moreover, the survival at 4 mg/kg in test [9] worked out at 100%. Further, the “fractional inhibitory concentration index (FICI)” value in test [10] was 0.31; in test [11], 0.25 - 0.37.
